Data reported in ChEMBL document CHEMBL3868583, “6-Aryl substituted 4-(4-cyanomethyl) phenylamino quinazolines as a new class of isoform-selective PI3K-alpha inhibitors” (Eur J Med Chem, 2016).

Columns and labels:
[1] = Downregulation of PI3Kalpha expression in human PC3 cells at 30 uM by Western blot analysis; format: functional, cell-based; details: PC-3
Summary of the method: (§1)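 MCF-7 or PC-3 cells (2 × 10^6) treated with compound, lysed (1 × 10^6 cells) in cold NP-40 buffer with protease inhibitors 30 min on ice, 12,000 g 10 min 4 °C. 50 µg protein per lane on SDS-PAGE, PVDF transfer, 5% milk block, primary antibody 2 h, HRP secondary 1 h, ECL on film; β-actin internal control.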

[2] = system: Mus musculus; assay: Toxicity in Swiss mouse implanted with Swiss mouse EAC cells assessed as body weight at 70 mg/kg, ip administered for 1 to 9 days measured on day 5 (reference value: 26.2 g); format: organism-based, Ehrlich; details: in vivo
[3] = system: PC-3; assay: Induction of cell cycle arrest in human PC3 cells assessed as accumulation at G2 phase at 10 uM after 24 hrs by propidium iodide-staining based FACS analysis (reference value: 17 %); format: functional
Summary of the method: (§2)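 MCF-7 or PC-3 cells treated at indicated concentrations for 24 h, pelleted, PBS-washed, fixed in ice-cold 70% ethanol overnight at 4 °C. RNase 0.2 mg/mL 1 h at 37 °C, propidium iodide 10 µg/mL 30 min dark. 10,000 events (FL2-A vs FL2-W) by flow cytometry; fractions in apoptosis/sub-G1, G1, S, G2-M.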

[4] = system: PC-3; assay: Induction of cell cycle arrest in human PC3 cells assessed as accumulation at G1 phase at 10 uM after 24 hrs by propidium iodide-staining based FACS analysis (reference value: 39 %); format: functional; summary of the method: as §2
[5] = system: Mus musculus; assay: Toxicity in Swiss mouse implanted with Swiss mouse EAC cells assessed as body weight at 70 mg/kg, ip administered for 1 to 9 days measured on day 12 (reference value: 28.4 g); format: organism-based, Ehrlich; details: in vivo
[6] = system: PC-3; assay: Induction of cell cycle arrest in human PC3 cells assessed as accumulation at S phase at 30 uM after 24 hrs by propidium iodide-staining based FACS analysis (reference value: 44 %); format: functional
Summary of the method: (§3)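 PC-3 cells exposed 24 h at indicated concentrations, pelleted, fixed overnight in ice-cold 70% ethanol at 4 °C, RNase 0.2 mg/mL at 37 °C 1 h, propidium iodide 10 µg/mL 30 min in dark; 10,000 events acquired (FL2-A vs FL2-W); DNA histograms modelled for apoptotic (sub-G1), G1, S and G2-M fractions.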

[7] = Downregulation of PI3Kdelta expression in human PC3 cells at 30 uM by Western blot analysis; format: functional, cell-based; details: PC-3; summary of the method: as §1
[8] = system: PC-3; assay: Induction of cell cycle arrest in human PC3 cells assessed as apoptotic cells at 30 uM after 24 hrs by propidium iodide-staining based FACS analysis (reference value: 2 %); format: functional; summary of the method: as §3
[9] = system: PC-3; assay: Induction of cell cycle arrest in human PC3 cells assessed as accumulation at G1 phase at 20 uM after 24 hrs by propidium iodide-staining based FACS analysis (reference value: 39 %); format: functional; summary of the method: as §2
[10] = system: Mus musculus; assay: Toxicity in Swiss mouse implanted with Swiss mouse EAC cells assessed as body weight at 25 mg/kg, ip administered for 1 to 9 days measured on day 5 (reference value: 26.2 g); format: organism-based, Ehrlich; details: in vivo
[11] = system: Mus musculus; assay: Toxicity in Swiss mouse implanted with Swiss mouse EAT cells assessed as mortality at 15 mg/kg, ip administered for 1 to 9 days measured on day 9 and 13; format: organism-based; details: in vivo
Summary of the method: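 EAC cells harvested from 8–10-day ascitic Swiss mice; 1×10^7 cells injected intramuscularly into right thigh of Swiss male mice on day 0. Randomized next day: treated n=7, saline control n=10 (0.2 ml i.p.). Dosing i.p. days 1–9. […] Body weight and mortality tracked.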

[12] = Anticancer activity against Swiss mouse EAC cells implanted in Swiss mouse assessed as tumor growth inhibition at 25 mg/kg, ip administered for 1 to 9 days measured on day 12 relative to control; format: functional; details: Ehrlich, read-out: TGI
Summary of the method: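 Swiss mice given 1 × 10^7 EAC cells i.p. on day 0, randomized next day (treated n=7, control n=10). Compound given i.p. days 1-9; saline control (0.2 ml i.p.), 5-fluorouracil 20 mg/kg i.p. reference. Sacrificed day 12; ascitic fluid collected; % TGI from total peritoneal tumor cell count versus control.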

[13] = Downregulation of PI3Kbeta expression in human MCF7 cells at 30 uM by Western blot analysis; format: functional, cell-based; summary of the method: as §1
[14] = system: MCF7; assay: Induction of apoptosis in human MCF7 cells assessed as loss of mitochondrial membrane potential at 30 uM after 24 hrs by rhodamine-123-staining based FACS analysis (reference value: 7 % ); format: functional
Summary of the method: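 Cells (MCF-7 or PC-3) exposed to indicated concentrations for 24 h; rhodamine-123 (5 µM) added 1 h before end. Cells collected, PBS-washed; fluorescence of 10,000 events read in FL-1 by flow cytometry, loss of mitochondrial potential scored as decreased intensity.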

| Compound | Activity [1] [%] | Activity [2] [g] | Activity [3] [%] | Activity [4] [%] | Activity [5] [g] | Activity [6] [%] | Activity [7] [%] | Activity [8] [%] | Activity [9] [%] | Activity [10] [g] | Activity [11] | inhibition in vivo at 25 mg/kg [12] [%] | Activity [13] [%] | Activity [14] [%] |
| --- | --- | --- | --- | --- | --- | --- | --- | --- | --- | --- | --- | --- | --- | --- |
| N#CCc1ccc(Nc2ncnc3ccc(-c4cncc5ccccc45)cc23)cc1 | 100 | 23 | 3 | 44 | 24.33 | 46 | 32 | 25 | 65 | – | – | – | – | – |
| N#CCc1ccc(Nc2ncnc3ccc(-c4ccc5[nH]ccc5c4)cc23)cc1 | – | – | – | – | – | – | – | – | – | 22 | Non-Toxic | 62 | 4 | 20 |
